According to ChEMBL document CHEMBL4689842, “EUbOPEN Chemogenomics Library wave 1” (2021):

Test system: Fibroblast
Assay: Multiplex assay against human fibroblast
Assay type: toxicity, cell-based
How it was run: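 Per cents of healthy-nucleus cells form the tubulin, mitochondrial-mass and membrane-permeability phenotype values. Live cells were stained at seeding with Hoechst33342, BioTracker Green Microtubule Cytoskeleton Dye, MitoTracker Red and Annexin V Alexa Fluor 680. After compound addition they were imaged on a CQ1 microscope at 37°C and 5% CO2, and CellPathfinder machine-learning gating split them into Hoechst high-intensity objects or normal cells, normal cells into healthy, pyknosed or fragmented nuclei, and pyknosed cells into mitotic or apoptotic.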

[1] = 12 h, 1 µM, compound concentration 1 uM, replicate 1
[2] = 12 h, 1 µM, compound concentration 1 uM, replicate 2
[3] = 12 h, 10 µM, compound concentration 10 uM, replicate 1
[4] = 12 h, 10 µM, compound concentration 10 uM, replicate 2
[5] = 24 h, 1 µM, compound concentration 1 uM, replicate 1
[6] = 24 h, 1 µM, compound concentration 1 uM, replicate 2
[7] = 24 h, 10 µM, compound concentration 10 uM, replicate 1
[8] = 24 h, 10 µM, compound concentration 10 uM, replicate 2
[9] = 48 h, 1 µM, compound concentration 1 uM, replicate 1
[10] = 48 h, 1 µM, compound concentration 1 uM, replicate 2
[11] = 48 h, 10 µM, compound concentration 10 uM, replicate 1
[12] = 48 h, 10 µM, compound concentration 10 uM, replicate 2

CC(C)[C@H](CO)Nc1nc(Nc2cccc(Cl)c2)c2ncn(C(C)C)c2n1 [PURVALANOLA]
Population Apoptotic (%) [1]: 65% | Population Fragmented Nuclei (%) [1]: 30% | Population Healthy Nuclei (%) [1]: 39% | Population Hoechst High Intensity Objects (%) [1]: 17% | Population Membrane Permeable-Phenotype (%) [1]: 20% | Population Mitochondria Different-Phenotype (%) [1]: 7% | Population Mitotic Cells (%) [1]: 35% | Population Normal (%) [1]: 82% | Population Pyknosed Nuclei (%) [1]: 30% | Population Tubulin-Different-Phenotype (%) [1]: 48% | Total Cell Count [1]: 241 | Population Apoptotic (%) [2]: 50% | Population Fragmented Nuclei (%) [2]: 8% | Population Healthy Nuclei (%) [2]: 88% | Population Hoechst High Intensity Objects (%) [2]: 10% | Population Membrane Permeable-Phenotype (%) [2]: 7% | Population Mitochondria Different-Phenotype (%) [2]: 21% | Population Mitotic Cells (%) [2]: 50% | Population Normal (%) [2]: 89% | Population Pyknosed Nuclei (%) [2]: 3% | Population Tubulin-Different-Phenotype (%) [2]: 15% | Total Cell Count [2]: 111 | Population Apoptotic (%) [3]: 65% | Population Fragmented Nuclei (%) [3]: 24% | Population Healthy Nuclei (%) [3]: 38% | Population Hoechst High Intensity Objects (%) [3]: 17% | Population Membrane Permeable-Phenotype (%) [3]: 10% | Population Mitochondria Different-Phenotype (%) [3]: 54% | Population Mitotic Cells (%) [3]: 34% | Population Normal (%) [3]: 82% | Population Pyknosed Nuclei (%) [3]: 36% | Population Tubulin-Different-Phenotype (%) [3]: 95% | Total Cell Count [3]: 143 | Population Apoptotic (%) [4]: 83% | Population Fragmented Nuclei (%) [4]: 13% | Population Healthy Nuclei (%) [4]: 79% | Population Hoechst High Intensity Objects (%) [4]: 7% | Population Membrane Permeable-Phenotype (%) [4]: 23% | Population Mitochondria Different-Phenotype (%) [4]: 95% | Population Mitotic Cells (%) [4]: 16% | Population Normal (%) [4]: 92% | Population Pyknosed Nuclei (%) [4]: 6% | Population Tubulin-Different-Phenotype (%) [4]: 98% | Total Cell Count [4]: 66 | Population Apoptotic (%) [5]: 48% | Population Fragmented Nuclei (%) [5]: 32% | Population Healthy Nuclei (%) [5]: 49% | Population Hoechst High Intensity Objects (%) [5]: 18% | Population Membrane Permeable-Phenotype (%) [5]: 24% | Population Mitochondria Different-Phenotype (%) [5]: 7% | Population Mitotic Cells (%) [5]: 51% | Population Normal (%) [5]: 81% | Population Pyknosed Nuclei (%) [5]: 18% | Population Tubulin-Different-Phenotype (%) [5]: 60% | Total Cell Count [5]: 248 | Population Apoptotic (%) [6]: 60% | Population Fragmented Nuclei (%) [6]: 8% | Population Healthy Nuclei (%) [6]: 83% | Population Hoechst High Intensity Objects (%) [6]: 6% | Population Membrane Permeable-Phenotype (%) [6]: 5% | Population Mitochondria Different-Phenotype (%) [6]: 23% | Population Mitotic Cells (%) [6]: 40% | Population Normal (%) [6]: 93% | Population Pyknosed Nuclei (%) [6]: 8% | Population Tubulin-Different-Phenotype (%) [6]: 9% | Total Cell Count [6]: 157 | Population Apoptotic (%) [7]: 72% | Population Fragmented Nuclei (%) [7]: 26% | Population Healthy Nuclei (%) [7]: 47% | Population Hoechst High Intensity Objects (%) [7]: 20% | Population Membrane Permeable-Phenotype (%) [7]: 16% | Population Mitochondria Different-Phenotype (%) [7]: 63% | Population Mitotic Cells (%) [7]: 27% | Population Normal (%) [7]: 79% | Population Pyknosed Nuclei (%) [7]: 25% | Population Tubulin-Different-Phenotype (%) [7]: 94% | Total Cell Count [7]: 145 | Population Apoptotic (%) [8]: 80% | Population Fragmented Nuclei (%) [8]: 16% | Population Healthy Nuclei (%) [8]: 65% | Population Hoechst High Intensity Objects (%) [8]: 8% | Population Membrane Permeable-Phenotype (%) [8]: 50% | Population Mitochondria Different-Phenotype (%) [8]: 100% | Population Mitotic Cells (%) [8]: 20% | Population Normal (%) [8]: 91% | Population Pyknosed Nuclei (%) [8]: 17% | Population Tubulin-Different-Phenotype (%) [8]: 100% | Total Cell Count [8]: 66 | Population Apoptotic (%) [9]: 60% | Population Fragmented Nuclei (%) [9]: 39% | Population Healthy Nuclei (%) [9]: 51% | Population Hoechst High Intensity Objects (%) [9]: 19% | Population Membrane Permeable-Phenotype (%) [9]: 23% | Population Mitochondria Different-Phenotype (%) [9]: 4% | Population Mitotic Cells (%) [9]: 40% | Population Normal (%) [9]: 80% | Population Pyknosed Nuclei (%) [9]: 9% | Population Tubulin-Different-Phenotype (%) [9]: 49% | Total Cell Count [9]: 203 | Population Apoptotic (%) [10]: 50% | Population Fragmented Nuclei (%) [10]: 23% | Population Healthy Nuclei (%) [10]: 73% | Population Hoechst High Intensity Objects (%) [10]: 8% | Population Membrane Permeable-Phenotype (%) [10]: 16% | Population Mitochondria Different-Phenotype (%) [10]: 0% | Population Mitotic Cells (%) [10]: 50% | Population Normal (%) [10]: 91% | Population Pyknosed Nuclei (%) [10]: 2% | Population Tubulin-Different-Phenotype (%) [10]: 34% | Total Cell Count [10]: 74 | Population Apoptotic (%) [11]: 85% | Population Fragmented Nuclei (%) [11]: 32% | Population Healthy Nuclei (%) [11]: 49% | Population Hoechst High Intensity Objects (%) [11]: 17% | Population Membrane Permeable-Phenotype (%) [11]: 11% | Population Mitochondria Different-Phenotype (%) [11]: 79% | Population Mitotic Cells (%) [11]: 15% | Population Normal (%) [11]: 82% | Population Pyknosed Nuclei (%) [11]: 18% | Population Tubulin-Different-Phenotype (%) [11]: 92% | Total Cell Count [11]: 131 | Population Apoptotic (%) [12]: 50% | Population Fragmented Nuclei (%) [12]: 37% | Population Healthy Nuclei (%) [12]: 60% | Population Hoechst High Intensity Objects (%) [12]: 18% | Population Membrane Permeable-Phenotype (%) [12]: 7% | Population Mitochondria Different-Phenotype (%) [12]: 59% | Population Mitotic Cells (%) [12]: 50% | Population Normal (%) [12]: 81% | Population Pyknosed Nuclei (%) [12]: 2% | Population Tubulin-Different-Phenotype (%) [12]: 96% | Total Cell Count [12]: 117
